Source: ChEMBL document CHEMBL1140069, “In vitro antifungal activity of polyfunctionalized 2-(hetero)arylquinolines prepared through imino Diels-Alder reactions” (2008)
Converted amounts (≈) assume the structure as drawn.

Legend:
Assay type in all cases: functional
[1] = test system: Aspergillus flavus; test: Antifungal activity against Aspergillus flavus ATCC 9170 after 48 hrs by broth microdilution technique; conditions: ATCC 9170, 48 h
Method in brief: (§1)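 CLSI broth microdilution: M-27 A2 for yeasts and M-38 A for filamentous fungi. Medium is RPMI-1640 buffered to pH 7.0 with MOPS. Compound is diluted twofold from 250 to 0.98, final DMSO ≤2%. Inoculum is 1–5 × 10³ CFU/mL. Plates are incubated at 35 °C in a moist, dark chamber and read visually at 48 h. MIC100 is the lowest concentration giving total growth inhibition versus drug-free control.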

[2] = test system: Nannizzia gypsea; test: Antifungal activity against Microsporum gypseum C115 after 48 hrs by broth microdilution technique; method in brief: as §1
[3] = test system: Trichophyton mentagrophytes; test: Antifungal activity against Trichophyton mentagrophytes ATCC 9972 after 48 hrs by broth microdilution technique; conditions: ATCC 9972, 48 h; method in brief: as §1
[4] = test system: Candida albicans; test: Antimicrobial activity against Candida albicans ATCC 10231 at 100 ug/ml after 24 hrs; conditions: ATCC 10231, 24 h
Method in brief: (§2)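 Growth-inhibition microplate test. Strains are grown on Sabouraud-chloramphenicol agar for 48 h at 30 °C, and inoculum is added to RPMI-1640 containing compound at a final 100–6.25, with DMSO ≤2%. Each strain has a growth control (same DMSO, no compound) and a sterility control.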

[5] = test system: Candida albicans; test: Antimicrobial activity against Candida albicans ATCC 10231 at 50 ug/ml after 24 hrs; conditions: ATCC 10231, 24 h; method in brief: as §2
[6] = test system: Candida albicans; test: Antimicrobial activity against Candida albicans ATCC 10231 at 6.25 ug/ml after 24 hrs; conditions: ATCC 10231, 24 h; method in brief: as §2
[7] = test system: Cryptococcus neoformans; test: Antimicrobial activity against Cryptococcus neoformans IM 972724 isolate at 6.25 ug/ml after 48 hrs
Method in brief: (§3)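 Clinical Cryptococcus isolates kept on Sabouraud-dextrose agar slopes; inoculum 1–5 × 10³ CFU/mL. Quinoline DMSO stocks were diluted in RPMI-1640 to final 100–6.25 µg/mL, with DMSO ≤2%. An equal volume of inoculum was added (200 µL per well). Run in triplicate.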

[8] = test system: Cryptococcus neoformans; test: Antimicrobial activity against Cryptococcus neoformans ATCC 32264 at 100 ug/ml after 48 hrs; conditions: ATCC 32264, 48 h
Method in brief: (§4)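 Percent growth inhibition in 96-well microplates. Compound stocks in DMSO (≤2%) were diluted in RPMI-1640 to final 100–6.25 µg/mL, and 100 µL inoculum was added (final 200 µL). Controls were a growth well (inoculum with matching DMSO, no compound) and a sterility well (no inoculum). Inhibition was calculated against growth and sterility wells.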

[9] = test system: Cryptococcus neoformans; test: Antimicrobial activity against Cryptococcus neoformans ATCC 32264 at 50 ug/ml after 48 hrs; conditions: ATCC 32264, 48 h; method in brief: as §4
[10] = test system: Cryptococcus neoformans; test: Antimicrobial activity against Cryptococcus neoformans IM 972724 isolate at 50 ug/ml after 48 hrs; method in brief: as §3
[11] = test system: Cryptococcus neoformans; test: Antimicrobial activity against Cryptococcus neoformans IM 042074 isolate at 100 ug/ml after 48 hrs; method in brief: as §4
[12] = test system: Cryptococcus neoformans; test: Antimicrobial activity against Cryptococcus neoformans IM 042074 isolate at 50 ug/ml after 48 hrs; method in brief: as §4
[13] = test system: Cryptococcus neoformans; test: Antimicrobial activity against Cryptococcus neoformans IM 042074 isolate at 12.5 ug/ml after 48 hrs; method in brief: as §4
[14] = test system: Cryptococcus neoformans; test: Antimicrobial activity against Cryptococcus neoformans IM 042074 isolate at 6.25 ug/ml after 48 hrs; method in brief: as §4
[15] = test system: Cryptococcus neoformans; test: Antimicrobial activity against Cryptococcus neoformans IM 983036 isolate at 50 ug/ml after 48 hrs; method in brief: as §3
[16] = test system: Cryptococcus neoformans; test: Antimicrobial activity against Cryptococcus neoformans IM 983036 isolate at 25 ug/ml after 48 hrs; method in brief: as §3
[17] = test system: Cryptococcus neoformans; test: Antimicrobial activity against Cryptococcus neoformans IM 983036 isolate at 12.5 ug/ml after 48 hrs; method in brief: as §3
[18] = test system: Cryptococcus neoformans; test: Antimicrobial activity against Cryptococcus neoformans IM 00319 isolate at 50 ug/ml after 48 hrs; method in brief: as §4
[19] = test system: Cryptococcus neoformans; test: Antimicrobial activity against Cryptococcus neoformans IM 00319 isolate at 25 ug/ml after 48 hrs; method in brief: as §4
[20] = test system: Cryptococcus neoformans; test: Antimicrobial activity against Cryptococcus neoformans IM 00319 isolate at 12.5 ug/ml after 48 hrs; method in brief: as §4
[21] = test system: Cryptococcus neoformans; test: Antimicrobial activity against Cryptococcus neoformans IM 972751 isolate at 100 ug/ml after 48 hrs; method in brief: as §3
[22] = test system: Cryptococcus neoformans; test: Antimicrobial activity against Cryptococcus neoformans IM 972751 isolate at 50 ug/ml after 48 hrs; method in brief: as §3
[23] = test system: Cryptococcus neoformans; test: Antimicrobial activity against Cryptococcus neoformans IM 972751 isolate at 25 ug/ml after 48 hrs; method in brief: as §3
[24] = test system: Cryptococcus neoformans; test: Antimicrobial activity against Cryptococcus neoformans IM 972751 isolate at 12.5 ug/ml after 48 hrs; method in brief: as §3
[25] = test system: Cryptococcus neoformans; test: Antimicrobial activity against Cryptococcus neoformans IM 031631 isolate at 100 ug/ml after 48 hrs; method in brief: as §4
[26] = test system: Cryptococcus neoformans; test: Antimicrobial activity against Cryptococcus neoformans IM 031631 isolate at 25 ug/ml after 48 hrs; method in brief: as §4
[27] = test system: Cryptococcus neoformans; test: Antimicrobial activity against Cryptococcus neoformans IM 031631 isolate at 6.25 ug/ml after 48 hrs; method in brief: as §4
[28] = test system: Cryptococcus neoformans; test: Antimicrobial activity against Cryptococcus neoformans IM 031706 isolate at 50 ug/ml after 48 hrs; method in brief: as §4
[29] = test system: Cryptococcus neoformans; test: Antimicrobial activity against Cryptococcus neoformans IM 031706 isolate at 6.25 ug/ml after 48 hrs; method in brief: as §4
[30] = test system: Cryptococcus neoformans; test: Antimicrobial activity against Cryptococcus neoformans IM 961951 isolate at 50 ug/ml after 48 hrs; method in brief: as §3
[31] = test system: Cryptococcus neoformans; test: Antimicrobial activity against Cryptococcus neoformans IM 961951 isolate at 25 ug/ml after 48 hrs; method in brief: as §3
[32] = test system: Cryptococcus neoformans; test: Antimicrobial activity against Cryptococcus neoformans IM 961951 isolate at 12.5 ug/ml after 48 hrs; method in brief: as §4
[33] = test system: Cryptococcus neoformans; test: Antimicrobial activity against Cryptococcus neoformans IM 961951 isolate at 6.25 ug/ml after 48 hrs; method in brief: as §3
[34] = test system: Cryptococcus neoformans; test: Antimicrobial activity against Cryptococcus neoformans IM 052470 isolate at 100 ug/ml after 48 hrs; method in brief: as §4
[35] = test system: Cryptococcus neoformans; test: Antimicrobial activity against Cryptococcus neoformans IM 052470 isolate at 25 ug/ml after 48 hrs; method in brief: as §4
[36] = test system: Cryptococcus neoformans; test: Antimicrobial activity against Cryptococcus neoformans ATCC 32264 at 12.5 ug/ml after 48 hrs; conditions: ATCC 32264, 48 h; method in brief: as §4
[37] = test system: Cryptococcus neoformans; test: Antimicrobial activity against Cryptococcus neoformans ATCC 32264 at 6.25 ug/ml after 48 hrs; conditions: ATCC 32264, 48 h; method in brief: as §4
[38] = test system: Cryptococcus neoformans; test: Antimicrobial activity against Cryptococcus neoformans IM 983040 isolate at 100 ug/ml after 48 hrs; method in brief: as §3
[39] = test system: Cryptococcus neoformans; test: Antimicrobial activity against Cryptococcus neoformans IM 983040 isolate at 50 ug/ml after 48 hrs; method in brief: as §3
[40] = test system: Cryptococcus neoformans; test: Antimicrobial activity against Cryptococcus neoformans IM 983040 isolate at 25 ug/ml after 48 hrs; method in brief: as §3
[41] = test system: Cryptococcus neoformans; test: Antimicrobial activity against Cryptococcus neoformans IM 983040 isolate at 12.5 ug/ml after 48 hrs; method in brief: as §3
[42] = test system: Cryptococcus neoformans; test: Antimicrobial activity against Cryptococcus neoformans IM 972724 isolate at 100 ug/ml after 48 hrs; method in brief: as §3
[43] = test system: Cryptococcus neoformans; test: Antimicrobial activity against Cryptococcus neoformans IM 052470 isolate at 6.25 ug/ml after 48 hrs; method in brief: as §4

Molecule `Cc1cc(-c2ccncc2)nc2ccccc12` has an MIC [1] of 100 µg/mL (≈ 454 µM), an MIC [2] of 25 µg/mL (≈ 113 µM) and an MIC [3] of 25 µg/mL (≈ 113 µM). For the same molecule, the inhibition at 100 µg/mL [4] was 100%, the inhibition at 50 µg/mL [5] was 73% and the inhibition at 6.25 µg/mL [6] was 19%. The inhibition at 6.25 µg/mL [7] was 0%, the inhibition at 100 µg/mL [8] was 100% and the inhibition at 50 µg/mL [9] was 100%. For the same molecule, the inhibition at 50 µg/mL [10] was 23%, the inhibition at 100 µg/mL [11] was 92% and the inhibition at 50 µg/mL [12] was 87%. For the same molecule, the inhibition at 12.5 µg/mL [13] was 76%, the inhibition at 6.25 µg/mL [14] was 68% and the inhibition at 50 µg/mL [15] was 69%. For the same molecule, the inhibition at 25 µg/mL [16] was 45%, the inhibition at 12.5 µg/mL [17] was 20% and the inhibition at 50 µg/mL [18] was 80%. For the same molecule, the inhibition at 25 µg/mL [19] was 52%, the inhibition at 12.5 µg/mL [20] was 32% and the inhibition at 100 µg/mL [21] was 98%. The inhibition at 50 µg/mL [22] was 20%, the inhibition at 25 µg/mL [23] was 9% and the inhibition at 12.5 µg/mL [24] was 0%. For the same molecule, the inhibition at 100 µg/mL [25] was 100%, the inhibition at 25 µg/mL [26] was 57% and the inhibition at 6.25 µg/mL [27] was 12%. It also gave an inhibition at 50 µg/mL [28] of 69%, an inhibition at 6.25 µg/mL [29] of 21% and an inhibition at 50 µg/mL [30] of 89%. For the same molecule, the inhibition at 25 µg/mL [31] was 78%, the inhibition at 12.5 µg/mL [32] was 34% and the inhibition at 6.25 µg/mL [33] was 4%. The inhibition at 100 µg/mL [34] was 99%, the inhibition at 25 µg/mL [35] was 53% and the inhibition at 12.5 µg/mL [36] was 90.5%. The inhibition at 6.25 µg/mL [37] was 83%, the inhibition at 100 µg/mL [38] was 45% and the inhibition at 50 µg/mL [39] was 34%. The inhibition at 25 µg/mL [40] was 12%, the inhibition at 12.5 µg/mL [41] was 0% and the inhibition at 100 µg/mL [42] was 74%. It also gave an inhibition at 6.25 µg/mL [43] of 0%.
`c1ccc(-c2ccc3ccccc3n2)cc1` [2-PHENYLQUINOLINE] gave an MIC [1] greater than 250 µg/mL, an MIC [2] of 16 µg/mL (≈ 77.9 µM) and an MIC [3] of 25 µg/mL (≈ 122 µM). For the same molecule, the inhibition at 100 µg/mL [4] was 0%, the inhibition at 50 µg/mL [5] was 0% and the inhibition at 6.25 µg/mL [6] was 0%. The inhibition at 6.25 µg/mL [7] was 0%, the inhibition at 100 µg/mL [8] was 100% and the inhibition at 50 µg/mL [9] was 100%. For the same molecule, the inhibition at 50 µg/mL [10] was 87%, the inhibition at 100 µg/mL [11] was 84% and the inhibition at 50 µg/mL [12] was 77%. It also gave an inhibition at 12.5 µg/mL [13] of 7%, an inhibition at 6.25 µg/mL [14] of 0% and an inhibition at 50 µg/mL [15] of 12%. It also gave an inhibition at 25 µg/mL [16] of 0%, an inhibition at 12.5 µg/mL [17] of 0% and an inhibition at 50 µg/mL [18] of 34%. The inhibition at 25 µg/mL [19] was 14%, the inhibition at 12.5 µg/mL [20] was 0% and the inhibition at 100 µg/mL [21] was 83%. The inhibition at 50 µg/mL [22] was 54%, the inhibition at 25 µg/mL [23] was 22% and the inhibition at 12.5 µg/mL [24] was 0%. It also gave an inhibition at 100 µg/mL [25] of 74%, an inhibition at 25 µg/mL [26] of 15% and an inhibition at 6.25 µg/mL [27] of 0%. For the same molecule, the inhibition at 50 µg/mL [28] was 46%, the inhibition at 6.25 µg/mL [29] was 0% and the inhibition at 50 µg/mL [30] was 32%. It also gave an inhibition at 25 µg/mL [31] of 10%, an inhibition at 12.5 µg/mL [32] of 0% and an inhibition at 6.25 µg/mL [33] of 0%. For the same molecule, the inhibition at 100 µg/mL [34] was 88%, the inhibition at 25 µg/mL [35] was 35% and the inhibition at 12.5 µg/mL [36] was 32%. It also gave an inhibition at 6.25 µg/mL [37] of 0%, an inhibition at 100 µg/mL [38] of 50% and an inhibition at 50 µg/mL [39] of 29%. For the same molecule, the inhibition at 25 µg/mL [40] was 13%, the inhibition at 12.5 µg/mL [41] was 4% and the inhibition at 100 µg/mL [42] was 99%. It also gave an inhibition at 6.25 µg/mL [43] of 0%.
